In ChEMBL document CHEMBL1149157, “Synthesis and structure-activity relationship of novel antitumoral platinum xanthate complexes” (J Med Chem, 2004):

Columns and labels:
Type in all cases: functional, cell-based, Homo sapiens
Calu-6 [1] = assay: Cytotoxic activity was determined in vitro in Calu-6 cell line culture at pH 7.4
How it was run: (§1)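 Plated at 2×10^6 cells/plate. After one day, medium was replaced with pH 7.4 medium (2.2 g NaHCO3/L) and equilibrated under 5% CO2. Cells got 2 h at 37°C, in quadruplicate, of a 1:2 series 50–0.8 µg/mL (acetone ≤5%), then drug-free pH 7.4 medium for 24–96 h until controls were confluent. Fixed with 3% formaldehyde, stained with 1% crystal violet, A550. IC50 from dose–response curves; mean of four assays ± SD.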

SK-MEL-25 [2] = assay: Cytotoxic activity was determined in vitro in SK-MEL-25 cell line culture at pH 7.4; how it was run: as §1
LXF-289 cell line [3] = assay: Cytotoxic activity was determined in vitro in LXF-289 cell line culture at pH 7.4; how it was run: as §1
Calu-6 [4] = assay: Cytotoxic activity was determined in vitro in Calu-6 cell line culture at pH 6.8
How it was run: (§2)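 Seeded at 2×10^6 cells/plate. Next day, switched to pH 6.8 medium (1.3 g NaHCO3/L, serum acidified with 1 N HCl) and equilibrated in 5% CO2. Exposed for 2 h at 37°C in quadruplicate to 50–0.8 µg/mL (1:2 series; acetone ≤5%), then given drug-free pH 7.4 medium until controls were confluent. Read by formaldehyde fixation and crystal violet at 550 nm. IC50 from dose–response curves, mean of four assays ± SD.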

MCF7 [5] = assay: Cytotoxic activity was determined in vitro in MCF-7 cell line culture at pH 7.4
How it was run: (§3)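 Using pH 7.4 medium (2.2 g NaHCO3/L) on cells plated a day earlier at 2×10^6/plate, with equilibration in 5% CO2. Compounds were applied for 2 h at 37°C in quadruplicate at 50–0.8 µg/mL (1:2; acetone ≤5%), followed by drug-free pH 7.4 medium until controls were confluent. Fixed and stained with crystal violet, dye eluted with ethanol/1% acetic acid, read at 550 nm. IC50 from curves, mean of four ± SD.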

MCF7 [6] = assay: Cytotoxic activity was determined in vitro in MCF-7 cell line culture at pH 6.8
How it was run: (§4)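 Cells at 2×10^6/plate were moved the next day into pH 6.8 medium (1.3 g NaHCO3/L; serum given 1 N HCl; 30 min 5% CO2). Treated 2 h at 37°C, quadruplicate, 50–0.8 µg/mL in 1:2 steps (acetone ≤5%), then grown in drug-free pH 7.4 medium to control confluence. Crystal violet stain eluted with ethanol/1% acetic acid before A550. IC50 from curves, mean of four assays ± SD.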

KB [7] = assay: Cytotoxic activity was determined in vitro in KB cell line culture at pH 7.4; how it was run: as §3
SK-OV-3 [8] = assay: Cytotoxic activity was determined in vitro in SK-OV-3 cell line culture at pH 6.8
How it was run: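 SK-OV-3 seeded at 1×10^6 cells/plate. Next day, placed in pH 6.8 medium (1.3 g NaHCO3/L, HCl-treated serum, 5% CO2). Given 2 h at 37°C, in quadruplicate, of 50–0.8 µg/mL (1:2; acetone ≤5%), then drug-free pH 7.4 medium until controls were confluent. Formaldehyde-fixed and crystal violet-stained, A550. IC50 from dose–response curves, mean of four assays ± SD.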

SK-OV-3 [9] = assay: Cytotoxic activity was determined in vitro in SK-OV-3 cell line culture at pH 7.4
How it was run: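 With 1×10^6 cells/plate seeded, medium was changed the next day to pH 7.4 (2.2 g NaHCO3/L) under 5% CO2. Cells were exposed 2 h at 37°C in quadruplicate to a 1:2 series of 50–0.8 µg/mL (acetone ≤5%), then given drug-free pH 7.4 medium until controls were confluent. Crystal violet read at 550 nm after formaldehyde fixation. IC50 from curves; mean of four assays ± SD.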

SK-MEL-25 [10] = assay: Cytotoxic activity was determined in vitro in SK-MEL-25 cell line culture at pH 6.8; how it was run: as §2
KB [11] = assay: Cytotoxic activity was determined in vitro in KB cell line culture at pH 6.8; how it was run: as §4
LXF-289 cell line [12] = assay: Cytotoxic activity was determined in vitro in LXF-289 cell line culture at pH 6.8; how it was run: as §2

Substance	IC50 (Calu-6 [1]) [µM]	IC50 (SK-MEL-25 [2]) [µM]	IC50 (LXF-289 cell line [3]) [µM]	IC50 (Calu-6 [4]) [µM]	IC50 (MCF7 [5]) [µM]	IC50 (MCF7 [6]) [µM]	IC50 (KB [7]) [µM]	IC50 (SK-OV-3 [8]) [µM]	IC50 (SK-OV-3 [9]) [µM]	IC50 (SK-MEL-25 [10]) [µM]	IC50 (KB [11]) [µM]	IC50 (LXF-289 cell line [12]) [µM]
2,6-dicyclobutoxy-1,3,5,7-tetrathia-4-platinaspiro[3.3]heptane	7	12	44	3	21	11	20	17	19	7	6	37
2,6-bis(pentyloxy)-1,3,5,7-tetrathia-4-platinaspiro[3.3]heptane	15	32	62	9	34	10	25	31	66	19	16	38
2,6-diethoxy-1,3,5,7-tetrathia-4-platinaspiro[3.3]heptane	24	56	91	21	47	12	58	86	98	21	18	45
